SMILES strings stand for the structures.

Common to all, as to type: functional, cell-based
One assay has as its system PC-3M. The assay can be described thus: (§1) Cytotoxicity against human PC3M cells after 24 hrs by MTT assay. Summed up:
(§2)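 Human cancer cell lines from ATCC were seeded at 3000 cells per well and dosed 24 h after seeding across a range of concentrations. After 24 h of compound exposure, MTT was added and incubation continued another 24 h. Viability was read as absorbance at 570 nm and IC50 calculated. Paclitaxel was the positive control.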

The subject of another assay is Bel-7402. Briefly: Cytotoxicity against human Bel7402 cells after 24 hrs by MTT assay. Summed up:
as §2

The subject of the next assay is HCT-8. The assay can be described thus: Cytotoxicity against human HCT8 cells after 24 hrs by MTT assay. The gist of the method:
as §2

For a further assay, the system named is A549. The assay can be described thus: Cytotoxicity against human A549 cells after 24 hrs by MTT assay. Summed up:
as §2

A short description of assay [1]: as §1. To be noted: PC-3M. Summed up: as §2

For `C[C@@H]1COC(=O)[C@H]2[C@@H]1C[C@H](O)[C@@]2(C)O`, the Activity result in the assay on PC-3M, in the assay on Bel-7402, in the assay on HCT-8 and in the assay with A549 was “Not toxic” in each case.
For the compound `C=C(C=O)[C@H]1C[C@H](O)[C@@](C)(O)[C@H]1C(=O)OC`, the Activity entry with PC-3M, in the assay with Bel-7402, with HCT-8 and with A549 was “Not toxic” each time.
As to `C=C1[C@H]2OC[C@H]3[C@@H]1C[C@H](O)[C@@]3(C)O2`, the Activity result with PC-3M, in the assay with Bel-7402, with HCT-8 and in the assay on A549 was “Not toxic” throughout.
On to `CO[C@@H]1O[C@]2(C)[C@@H](O)C[C@@H]3[C@H]1COC(=O)[C@@H]32`, for which the Activity entry with PC-3M, in the assay with Bel-7402, in the assay on HCT-8 and in the assay with A549 was “Not toxic” throughout.
For the compound `C=C1CO[C@@]2(CO)C(CO)=CC[C@H]12`, the Activity result in the assay with PC-3M, with Bel-7402, in the assay with HCT-8 and in the assay with A549 was “Not toxic” in each case.
With `C=C1[C@H]2OC(=O)[C@H]3[C@@H]1C[C@H](O)[C@@]3(C)O2`, the Activity entry with PC-3M, in the assay on Bel-7402, in the assay on HCT-8 and in the assay with A549 was “Not toxic” in each case.
Regarding `C=C(C=O)[C@@]1(O)C[C@H](OC(C)=O)C(CO)=C1C=O`, the Activity result in the assay with PC-3M, in the assay on Bel-7402, with HCT-8 and with A549 was “Not toxic” in each case.
Take `C=C(CO)[C@H]1C[C@H](O)[C@@](C)(O)[C@H]1CO`: the Activity entry with PC-3M, in the assay on Bel-7402, in the assay with HCT-8 and in the assay with A549 was “Not toxic” each time.
Take `COc1cc(C[C@H]2CO[C@H](c3ccc(O)c(OC)c3)[C@H]2COC(=O)CC(C)C)ccc1O` [(+)-9'-ISOVALEROXYLARICIRESINOL]: the IC50 in assay [1] was determined as 8.1 µM; in the assay on HCT-8 (HCT-8, 24 h), 5.3 µM. The Activity entry in the assay with Bel-7402 and with A549 was “Not toxic” each time.
Take `C[C@H]1COC(=O)[C@H]2[C@@H]1C[C@H](O)[C@@]2(C)O`: the Activity entry in the assay with PC-3M, in the assay with Bel-7402, in the assay with HCT-8 and in the assay on A549 was “Not toxic” throughout.
For the compound `CO[C@H]1OC(=O)[C@H]2[C@@H]3C[C@H](O)[C@@]2(C)OC[C@H]13`, the Activity entry in the assay on PC-3M, in the assay on Bel-7402, with HCT-8 and in the assay with A549 was “Not toxic” throughout.
As to `C=C1[C@H]2O[C@@H](O)[C@H]3[C@@H]1C[C@H](O)[C@@]3(C)O2`, the Activity result with PC-3M, with Bel-7402, with HCT-8 and with A549 was “Not toxic” each time.
Consider `C[C@]12O[C@@H]3OC(=O)[C@H]1[C@H](C[C@@H]2O)[C@H]3CO`, for which the Activity entry with PC-3M, with Bel-7402, in the assay on HCT-8 and with A549 was “Not toxic” throughout.
In the case of `C=C1COC(=O)[C@H]2[C@@H]1C[C@H](O)[C@@]2(C)O`, the Activity entry in the assay on PC-3M, in the assay on Bel-7402, in the assay with HCT-8 and with A549 was “Not toxic” each time.
